{"source": "paper PMC2213236", "about": "(The Journal of Experimental Medicine, 2005)", "key": {"murine T cells": {"system": "murine T cells", "conditions": "first 14 amino acids of the A-chain of bovine insulin; cited from earlier work"}, "human T cells": {"system": "human T cells", "conditions": "first 14 amino acids of the A-chain of bovine insulin; cited from earlier work"}, "[1]": {"system": "human CD4^+ T cell clones to proinsulin", "format": "cell-based", "conditions": "for stimulation of clones by insulin and proinsulin: titrated from 1 μM to 0.1 nM, mean of triplicates ± SEM", "method_in_brief": "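Clones were cultured in triplicate in IMDM with 5% pooled human serum and irradiated APCs (autologous or HLA-matched PBMCs at 20 Gy, or EBV B-cell lines at 50 Gy). Insulin or proinsulin was used at 10 μg/ml, with anti-HLA DR mAb at 5 μg/ml where indicated. RP-HPLC fractions were tested at 1/400. After 2 d, 3H-thymidine (0.5 μCi/well, 18 h) was added; β-scintillation; mean ± SEM of triplicates.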"}, "HLA DRB1*0404": {"system": "HLA DRB1*0404", "test": "HLA DR binding", "parameters": "species or system human", "conditions": "compared with the serine-substituted homologue"}, "[2]": {"test": "Formation and reduction of the vicinal disulfide bond", "format": "physicochemical", "conditions": "MS, unpublished data"}, "[3]": {"system": "proinsulin-specific CD4^+ T cell clones from two healthy HLA DR4^+ donors", "test": "Proliferation of proinsulin-specific CD4+ T cell clones from healthy donors", "format": "cell-based, human", "conditions": "13 clones from two healthy HLA DR4^+ donors (6 and 7 clones); unpublished data"}}, "data": [{"substance": "GIVEQCCASVCSLY", "values": [{"measurement": "recognition by T cells after immunization", "setting": "murine T cells", "value": "recognized"}, {"measurement": "recognition by T cells after immunization", "setting": "human T cells", "value": "recognized"}]}, {"substance": "KRGIVDQCCTSICSL", "values": [{"measurement": "potency relative to the human homologue (fold less potent)", "setting": "[1]; mouse vs human insulin A1-13, 50—0.05 μM peptide", "value": "~10 -fold less potent"}]}, {"substance": "KRGIVEQC-CTSISSL (disulfide)", "values": [{"measurement": "effect of the vicinal disulfide bond on binding to HLA DR4", "setting": "HLA DRB1*0404", "value": "did not alter binding to HLA DR4"}, {"measurement": "effect of dithiothreitol on the vicinal disulfide bond", "setting": "[2]; dithiothreitol treatment, mass increased by 2 Dltons", "value": "reduced the vicinal disulfide bond"}]}, {"substance": "KRGIVEQCCTSICSL [KR-A1-13]", "values": [{"measurement": "clones proliferating in response to peptide", "setting": "[3]", "value": "none"}]}, {"substance": "S-6: serine substituted for the cysteine at A6", "values": [{"measurement": "proliferation of T cell clones to RP-HPLC fractions", "setting": "[1]; S-6 peptide in similar experiments, unpublished data", "value": "No fractions stimulated proliferation"}]}, {"substance": "S-11: analogue peptide with serine substituted for cysteine at position A11 (KRGIVEQSSTSISSL)", "values": [{"measurement": "effect of TCEP reduction on ability to stimulate the clones", "setting": "[1]; S-11 peptide (1 μM) treated with the disulfide-reducing agent TCEP", "value": "abolished the ability of S-11 to stimulate the clones"}, {"measurement": "formation of the vicinal disulfide bond", "setting": "[2]; S-11 peptide in culture medium", "value": "within minutes"}]}, {"substance": "insulin: clinical grade recombinant insulin", "values": [{"measurement": "HLA DR dependence of the response to insulin", "setting": "[1]; clinical grade recombinant insulin 10 μg/ml, anti-HLA DR mAb 5 μg/ml", "value": "HLA DR dependent"}, {"measurement": "stimulation of clones by insulin and proinsulin", "setting": "[1]", "value": "stimulated the clones equally"}]}, {"substance": "proinsulin: Recombinant human proinsulin produced in-house, shown to be folded correctly and free of endotoxin", "values": [{"measurement": "stimulation of clones by insulin and proinsulin", "setting": "[1]", "value": "stimulated the clones equally"}]}]}
